# ASAP1 inh – blocks human ASAP1-stimulated Arf1 GTP hydrolysis. Q9ULH1. GDP FP detection. inhibition, % at 16.5 µM. 360,000 tested, 0.19% active; in the data active = inhibition above about 25%;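 also: 0% = vehicle with enzyme and substrate and 100% = no enzyme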
# Target sequence (Q9ULH1 325-724 limits assumed): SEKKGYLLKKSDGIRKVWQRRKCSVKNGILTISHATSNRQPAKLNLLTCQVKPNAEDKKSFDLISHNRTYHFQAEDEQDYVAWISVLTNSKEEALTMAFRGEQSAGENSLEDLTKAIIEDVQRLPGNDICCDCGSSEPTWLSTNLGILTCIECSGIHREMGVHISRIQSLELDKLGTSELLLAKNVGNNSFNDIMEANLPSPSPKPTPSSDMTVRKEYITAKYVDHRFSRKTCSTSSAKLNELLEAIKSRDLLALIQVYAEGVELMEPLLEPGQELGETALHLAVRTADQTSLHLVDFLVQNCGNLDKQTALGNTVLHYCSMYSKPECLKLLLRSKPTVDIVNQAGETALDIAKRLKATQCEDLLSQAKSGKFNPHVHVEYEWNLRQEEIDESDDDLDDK
# MsrA inh – inhibits bovine methionine sulfoxide reductase A; inhibition, % at 15.5 µM; purified bovine MsrA, absorbance read-out; 360,000 tested, 0.75% active;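 also: 0% = vehicle wells with enzyme and 100% = reference inhibitor wells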
# bovine MsrA act – bovine methionine sulfoxide reductase A activation | purified bovine MsrA, absorbance read-out | AID 602163 | 360,000 tested, 0.3% active | activation, % at 10.6 µM; in the data active = activation above about 7.5%;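 also: 0% = vehicle and 100% = reference activator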
# ARFGAP1 inh – inhibitors of rat ARFGAP1 | Q62848 | Arfgap1-stimulated ARF1 GTP hydrolysis, GDP FP detection | inhibition, % at 16.5 µM | 360,000 tested, 0.26% active | AID 651572;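 active = inhibition above a per-plate limit, mean inhibition of low control wells plus 3 SD, cut at about 25% in these data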;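 also: 0% = DMSO wells with enzyme and 100% = wells lacking Arfgap1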
# Target sequence (Q62848 1-136 limits assumed): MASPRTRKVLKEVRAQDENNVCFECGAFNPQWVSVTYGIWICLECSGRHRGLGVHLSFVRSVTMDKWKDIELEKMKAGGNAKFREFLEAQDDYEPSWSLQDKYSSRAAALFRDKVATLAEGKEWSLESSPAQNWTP
#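 Assay system: Rat Arfgap1 GAP domain (His6, aa 1-136), purified enzyme | Buffer or medium: HEPES 25 mM pH 7.5, NaCl 150 mM, MgCl2, DTT | Schedule: GTP hydrolysis reaction 2 h at 25 °C | Signal: FP of antibody-bound GDP Alexa 633 tracer, ex 620/em 688 nm | Measure: Percent inhibition of Arfgap1-stimulated GTP hydrolysis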
# MsrA inh confirm – bovine MsrA inhibition, confirmed; 2,300 tested, 41% active; purified bovine MsrA, absorbance read-out; inhibition, % at 15.5 µM; shares compounds with MsrA inh; AID 651822;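 also: coupled to thioredoxin reductase with NADPH and selenocystamine and DMSO as substrate; 0% = vehicle only and 100% = full effect of reference inhibitor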
# * hit, by the source's call; nt = not tested or not shown. Rows were chosen to be rich in hits. Some 1.4% of all compounds tested hit in one or more screens of this group. Rule as the data show it, unless noted: active = inhibition above about 4.5%; inactive = the rest.
SMILES,ASAP1 inh,MsrA inh,bovine MsrA act,ARFGAP1 inh,MsrA inh confirm
O=C(O)c1ccc(-c2nc3ccccc3s2)o1,-10,5.2*,-4,-6,4
COc1ccc(Nc2nc3ccc(C)cn3c(=O)c2/C=N/O)cc1,-1,5.0*,-1,12,0
COc1ccc(C(=O)N/C(=C\c2ccc(SC)cc2)C(=O)NCCCn2ccnc2)cc1OC,-1,4,0,-16,nt
CN(C)S(=O)(=O)c1ccc(C(=O)NCC(C)(C)CN=C2NS(=O)(=O)c3ccccc32)cc1,-8,-1,0,0,nt
COc1ccccc1NC(=O)CCN1C(=O)C2C3CCC(C3)C2C1=O (configuration not stated),-11,1,-1,-2,nt
COc1ccc(/C=C2\SC(=O)N(CCn3cnnn3)C2=O)cc1,12,6.3*,-6,9,4
CCN1CCN(c2nc(Nc3cccc(C)c3)nc(N)c2[N+](=O)[O-])CC1,8,2,0,4,nt
CC(C)NC(=S)N/N=C/c1ccc(N2CCOCC2)cc1,6,7.0*,-4,6,5.4*
CN(Cc1ccccc1)C(=O)c1csc([C@H]2C[C@H](O)[C@@H](CO)O2)n1,9,-1,-1,12,nt
COc1ccc(/C=C/C(=O)NC(=S)NNC(=O)c2ccco2)cc1OC,6,3,-5,-6,nt
COc1cccc(/C=N/Nc2nc3ccccc3[nH]2)c1O,12,5.9*,-1,-3,5.2*
CC1(C)C(C=C(Cl)Cl)C1C(=O)Nc1ccc([N+](=O)[O-])cc1 (configuration not stated),-3,1,nt,-9,nt
O=C(CSc1nnc2ccc(-c3ccccn3)nn12)Nc1ccccc1F,15,-1,1,-6,nt
O=C(O)c1cc(N/N=C/c2ccc(N3CCOCC3)cc2)ccc1Cl,-2,4.8*,-13,-5,5.8*
Cc1c(O)ccc(C(=O)CN2C(=O)c3ccccc3C2=O)c1O,3,5.7*,-4,0,4
O=C1OC(c2ccccc2)=N/C1=C\C=C\c1ccco1,0,4.9*,-7,-7,2
CCC1CCCCN1C(=O)CCn1c(=O)oc2ccccc21 (configuration not stated),9,0,2,-5,nt
CS(=O)(=O)N1CCN(c2ccc([N+](=O)[O-])c(NCc3cccnc3)c2)CC1,-3,5.6*,-8,12,4
O=C(Nc1ccc(S(=O)(=O)Nc2ncccn2)cc1)C1CC(=O)N(c2ccc(Cl)cc2)C1 (configuration not stated),11,0,-2,-7,nt
CCOC(=O)CSC1=NC(=O)/C(=C/c2ccc(Br)cc2)S1,-4,3,-4,4,nt
Cc1nc2ccc(S(=O)(=O)Nc3cccc(-c4nc5cccnc5s4)c3)cc2s1,-4,1,-10,-7,nt
O=C(NNC1=NC2(CCCC2)Cc2ccccc21)c1ccncc1,0,4.7*,-5,3,1
CC1CC(C)CN(CCCCOc2ccc([N+](=O)[O-])cc2)C1 (configuration not stated),-5,0,-3,19,nt
N#Cc1c(-c2ccc(Cl)cc2)nc2n(c1=O)CCCS2,6,2,-4,3,nt
C=CCc1cc(/C=C2/NC(=S)NC2=O)cc(OC)c1O,9,2,-10,-8,nt
SMILES,ASAP1 inh,MsrA inh,bovine MsrA act,ARFGAP1 inh,MsrA inh confirm
CN(C)c1ccc(/C=C(/NC(=O)c2ccccc2)C(=O)N2CCCC2)cc1,3,5.4*,-4,1,3
Cc1c(OCC(=O)N(C)C)ccc2c(-c3ccccc3)cc(=O)oc12,-2,18*,-6,16,16*
C[C@@H]1ON(C)[C@H]2C[C@H]3c4cc(Br)ccc4CCN3C[C@@H]12,-1,2,nt,-8,nt
CC(Oc1ccc2cc(-c3ccccc3)c(=O)oc2c1)C(=O)NCC1CCC(C(=O)O)CC1 (configuration not stated),-8,6.3*,-10,5,4
CNc1cncc(-c2ccc(F)cc2F)n1,7,2,-3,10,nt
COc1ccc(S(=O)(=O)N(C)C[C@H]2OCc3cn(nn3)CCCC(=O)N([C@@H](C)CO)C[C@@H]2C)cc1,-6,0,-8,5,nt
Cc1oc2c(CN3CCOCC3)c(O)ccc2c(=O)c1-c1ccc(Cl)cc1,-2,5.3*,-11,8,1
O=C(/C=C/c1ccc(O)c(O)c1)OC1C(O)CC(OC(=O)/C=C/c2ccc(O)c(O)c2)(C(=O)O)CC1O (configuration not stated),1,5.7*,-2,11,2
CCS(=O)(=O)c1nc(S(=O)(=O)c2ccc(Cl)cc2)c(N2CCc3ccccc3C2)s1,15,3,-4,11,nt
COCC(=O)Nc1ccc([N+](=O)[O-])cc1OC,-1,1,-4,-5,nt
O=c1cnn(-c2ccccc2)c(-c2ccccc2)c1,-3,12*,-5,-6,9.5*
O=C(NC1CCCC1)N[C@@H]1C=C[C@@H](CC(=O)N2CCOCC2)O[C@@H]1CO,9,-1,nt,4,nt
COc1ccc(NC(=O)c2cccn(CC=C(C)C)c2=O)cc1,-11,4.7*,-5,4,2
Cc1cc(/C=C(/C#N)c2cccc(F)c2)c(C)n1-c1cccnc1,-4,26*,-4,-15,27*
COc1cc(/C=N/NC(=O)c2cc3ccccc3[nH]2)ccc1O,12,8.4*,-1,0,5.9*
Cn1cnnc1Sc1ccc(/C=C/C(=O)c2ccc(O)cc2)cc1[N+](=O)[O-],7,5.7*,-12,-10,3
COc1ccc(/C=N/Nc2ccccn2)cc1O,-2,6.1*,-5,7,3
CC(=O)Nc1ccc(Nc2nc(-c3cc4ccccc4oc3=O)cs2)cc1,7,0,-6,-5,nt
O=C(O)c1ccc(/C=N/Nc2nc3ccccc3[nH]2)cc1,-16,2,-4,-5,nt
Cc1ccc(/C=C2\C(=N)N3N=C(CC(=O)N4CCOCC4)SC3=NC2=O)o1,7,5.2*,-4,-4,4
CCOC(=O)C(/C=C(\C#N)C(=O)OCC)=C(/N)N1CCN(c2ccc(OC)cc2)CC1,10,5.9*,-9,-1,8.2*
CCCCOc1ccc(S(=O)(=O)N2CCN(C)CC2)cc1,-14,0,-2,-11,nt
CSc1nc(N)c(NC(=O)c2ccc(Br)o2)c(=O)[nH]1,-5,-1,-2,7,nt
N#Cc1ncc(Cl)c2ccccc12,-3,0,-1,2,nt
Cn1cnc([N+](=O)[O-])c1S(=O)(=O)Nc1ccccc1,7,16*,-2,3,8.1*
Cc1c(C(=O)N2CCCC2)sc(NC(=O)c2cccs2)c1C#N,-6,3,-4,-1,nt
Cc1cc(C)c(S(=O)(=O)NC2CCN(Cc3ccccc3)CC2)c(C)c1,5,0,-2,3,nt

# Compound activity: PubChem, The Scripps Research Institute Molecular Screening Center
